Consider nine molecules from ChEMBL document CHEMBL1132926, “2-amino-2-oxazolines as subtype selective alpha(2) adrenoceptor agonists” (J Med Chem, 2000).

The source made the active and inactive calls. No cut-off for these calls is given here.

Assay [1] deals with T1, Alpha-2C adrenergic receptor (Homo sapiens, UniProt P18825).
T1 sequence (P18825 whole entry): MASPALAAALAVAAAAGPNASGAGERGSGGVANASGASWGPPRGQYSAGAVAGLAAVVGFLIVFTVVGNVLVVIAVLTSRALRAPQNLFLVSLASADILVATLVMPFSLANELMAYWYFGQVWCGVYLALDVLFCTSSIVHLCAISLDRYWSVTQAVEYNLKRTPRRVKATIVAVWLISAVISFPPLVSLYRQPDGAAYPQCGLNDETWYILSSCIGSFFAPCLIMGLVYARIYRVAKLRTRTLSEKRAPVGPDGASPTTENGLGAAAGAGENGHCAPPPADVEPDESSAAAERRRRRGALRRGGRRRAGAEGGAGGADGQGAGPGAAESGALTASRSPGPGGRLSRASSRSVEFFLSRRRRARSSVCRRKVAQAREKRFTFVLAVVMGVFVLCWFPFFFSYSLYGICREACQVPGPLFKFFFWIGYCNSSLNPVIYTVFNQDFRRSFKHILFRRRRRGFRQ
As to the kind of experiment: Inhibitory constant, using [3H]rauwolscine in LM(tk-) cells stably transfected with cloned human Alpha-2C adrenergic receptor. Format: cell-based. The procedure, abridged: (§1)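 Equilibrium competition binding against [3H]rauwolscine on membranes from cultured cells stably transfected with cloned human alpha2 subtypes: alpha2A and alpha2C in LM(tk-) cells, alpha2B in Y-1 cells. Equilibrium inhibition constants were estimated by nonlinear regression and reported as pKi.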

The target in assay [2] is T2, Alpha-2A adrenergic receptor (Homo sapiens, UniProt P08913).
T2 sequence (P08913 whole entry): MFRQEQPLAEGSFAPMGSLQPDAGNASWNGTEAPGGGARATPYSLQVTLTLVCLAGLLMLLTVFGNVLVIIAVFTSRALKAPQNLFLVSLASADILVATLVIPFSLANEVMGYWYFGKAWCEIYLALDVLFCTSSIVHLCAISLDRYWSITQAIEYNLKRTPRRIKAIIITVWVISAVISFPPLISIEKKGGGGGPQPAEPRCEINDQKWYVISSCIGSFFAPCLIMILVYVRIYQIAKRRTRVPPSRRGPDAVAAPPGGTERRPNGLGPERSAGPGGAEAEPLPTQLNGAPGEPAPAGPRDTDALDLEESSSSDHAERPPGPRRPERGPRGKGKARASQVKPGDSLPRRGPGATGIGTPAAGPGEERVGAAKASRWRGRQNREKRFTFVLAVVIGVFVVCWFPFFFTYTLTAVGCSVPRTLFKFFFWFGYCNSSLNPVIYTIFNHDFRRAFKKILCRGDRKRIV
As to the kind of experiment: Inhibitory constant against human Alpha-2A adrenergic receptor expressed in LM(tk-) cells using [3H]rauwolscine. Format: cell-based. The procedure, abridged:
as §1

The target in assay [3] is T3, Alpha-2B adrenergic receptor (Homo sapiens, UniProt P18089).
T3 sequence (P18089 whole entry): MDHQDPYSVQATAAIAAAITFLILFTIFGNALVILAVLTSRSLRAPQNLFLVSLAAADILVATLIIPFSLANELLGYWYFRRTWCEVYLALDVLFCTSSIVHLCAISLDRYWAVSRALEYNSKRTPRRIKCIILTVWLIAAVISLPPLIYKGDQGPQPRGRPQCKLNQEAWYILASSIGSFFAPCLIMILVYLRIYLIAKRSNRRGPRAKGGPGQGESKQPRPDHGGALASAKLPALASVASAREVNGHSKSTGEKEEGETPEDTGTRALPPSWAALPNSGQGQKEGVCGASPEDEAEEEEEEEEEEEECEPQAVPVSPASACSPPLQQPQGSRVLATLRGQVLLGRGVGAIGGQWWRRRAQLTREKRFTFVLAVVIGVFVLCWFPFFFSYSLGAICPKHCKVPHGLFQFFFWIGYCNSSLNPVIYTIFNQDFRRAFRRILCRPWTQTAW
As to the kind of experiment: Inhibitory constant against human Alpha-2B adrenergic receptor expressed in Y-1 cells using [3H]rauwolscine. Format: cell-based. The procedure, abridged:
as §1

Assay [4] concerns the target T4, Alpha-2B adrenergic receptor (Homo sapiens) (UniProt P18089).
T4 sequence (whole entry): T3 sequence (P18089 whole entry)
As to the kind of experiment: Alpha2b receptor agonism measured as ability to inhibit forskolin-stimulated synthesis of cAMP; NA=not active. Format: functional.

Assay [5] concerns the target T2, Alpha-2A adrenergic receptor. As to the kind of experiment: Alpha-2A adrenergic receptor agonism measured as ability to inhibit forskolin-stimulated synthesis of cAMP. Format: functional.
The target of assay [6] is T1, Alpha-2C adrenergic receptor. As to the kind of experiment: (§2) Alpha2c receptor agonism measured as ability to inhibit forskolin-stimulated synthesis of cAMP. Format: functional.
Assay [7] deals with T5, Alpha-2A adrenergic receptor (Homo sapiens) (UniProt P08913).
T5 sequence (whole entry): T2 sequence (P08913 whole entry)
As to the kind of experiment: Alpha-2A adrenergic receptor agonism measured as ability to inhibit forskolin-stimulated synthesis of cAMP; NA=not active. Type of assay: functional.

Assay [8] deals with T4, Alpha-2B adrenergic receptor (Homo sapiens). As to the kind of experiment: Alpha-2B adrenergic receptor agonism measured as ability to inhibit forskolin-stimulated synthesis of cAMP; NA=not active. Type of assay: functional.
For assay [9], the target named is T6, Alpha-2C adrenergic receptor (Homo sapiens) (UniProt P18825).
T6 sequence (whole entry): T1 sequence (P18825 whole entry)
As to the kind of experiment: Alpha-2C adrenergic receptor agonism measured as ability to inhibit forskolin-stimulated synthesis of cAMP; NA=not active. Format: functional.

In assay [10] the target is T1, Alpha-2C adrenergic receptor. As to the kind of experiment: Inhibitory constant determined using [3H]rauwolscine in LM(tk-) cells stably transfected with cloned human Alpha-2C adrenergic receptor. Type of assay: cell-based. An outline of the steps: as §1
Assay [11] has the same target. As to the kind of experiment: Alpha-2C adrenergic receptor agonism measured as ability to inhibit forskolin-stimulated synthesis of cAMP. Format: functional.
For assay [12], the target named is T3, Alpha-2B adrenergic receptor. As to the kind of experiment: (§3) Alpha-2B adrenergic receptor agonism measured as ability to inhibit forskolin-stimulated synthesis of cAMP. Format: functional.
The target of assay [13] is T4, Alpha-2B adrenergic receptor (Homo sapiens). As to the kind of experiment: Alpha2b receptor agonism measured as ability to inhibit forskolin-stimulated synthesis of cAMP;NA=not active. Type of assay: functional.
Assay [14] has the same target. Described as §3. Format: functional.
Assay [15] concerns the target T6, Alpha-2C adrenergic receptor (Homo sapiens). Described as §2. Type of assay: functional.
Assay [16] has as its target T5, Alpha-2A adrenergic receptor (Homo sapiens). As to the kind of experiment: Alpha2a receptor agonism measured as ability to inhibit forskolin-stimulated synthesis of cAMP. Format: functional.
In assay [17] the target is T6, Alpha-2C adrenergic receptor (Homo sapiens). As to the kind of experiment: Alpha2c receptor agonism measured as ability to inhibit forskolin-stimulated synthesis of cAMP; NA=not active. Format: functional.
The target is the same in assay [18]. As to the kind of experiment: Alpha2c receptor agonism measured as ability to inhibit forskolin-stimulated synthesis of cAMP; NA=not active (IA< 0.3). Format: functional.
Assay [19] deals with T4, Alpha-2B adrenergic receptor (Homo sapiens). As to the kind of experiment: Alpha-2B adrenergic receptor agonism measured as ability to inhibit forskolin-stimulated synthesis of cAMP; NA=not active (IA< 0.3). Format: functional.

Regarding `C(=C\c1ccccc1)/C[C@H]1C2CCC(C2)[C@H]1NC1=NCCO1` (some centres not stated), the Ki is 85.1 nM in assay [1], 15.8 nM in assay [2] and 102 nM in assay [3]. Moreover, in [4], the NA entry is “inactive”. Also, the EC50 in assay [5] is 70.8 nM; in [6], 2 nM.
Turning to `c1ccc(CCC[C@H]2C3CCC(C3)[C@H]2NC2=NCCO2)cc1` (some centres not stated), the Ki in assay [1] is 123 nM; in [2], 30.9 nM; in assay [3], 141 nM. Also, the NA entry in assay [4] was “inactive”. The EC50 is 34.7 nM in [5] and 60.3 nM in assay [6].
In the case of `c1ccc([C@H]2CCCC[C@@H]2NC2=NCCO2)cc1`, the alpha-2A agonist activity entry in assay [7] was “inactive”. Besides, the values for the Ki in [1], in assay [2] and in assay [3] were 52.5 nM, 18.2 nM and 22.4 nM, respectively. The NA entry in [8] and in assay [9] was “inactive” in each case.
As to `CCC[C@H]1CCCC[C@@H]1NC1=NCCO1`, the inhibition constant (Ki) in assay [10] was 24.5 nM; in assay [2], 2.95 nM; in assay [3] it was 5.89 nM. Also, the results for the EC50 in assay [11], in [12] and in [5] were 4.07 nM, 9.33 nM and 1.62 nM, respectively.
Regarding `c1ccc(C[C@H]2C3CCC(C3)[C@H]2NC2=NCCO2)cc1` (some centres not stated), the alpha-2A agonist activity result in assay [7] was “inactive”. In addition, the Ki in assay [1] is 79.4 nM; in [2], 13.8 nM; in [3] it was 40.7 nM. In [13], the NA entry is “inactive”. Also, in [6], the EC50 is 13.8 nM.
Consider `CCC[C@H]1C2CCC(C2)[C@H]1NC1=NCCO1` (some centres not stated), for which the values for the Intrinsic activity in [14], in assay [15] and in assay [16] were 0.4, 0.9 and 0.9, respectively. For the same molecule, the values for the Ki in [1], in assay [2] and in [3] were 123 nM, 28.2 nM and 91.2 nM, respectively. Further, the EC50 in assay [12] is 562 nM; in assay [5] it was 11 nM; in assay [6], 21.4 nM.
As to `c1ccc(CC[C@H]2CCCC[C@@H]2NC2=NCCO2)cc1`, the NA entry in [7], in [8] and in [17] was “inactive” throughout. Further, the Ki was 10.7 nM in [1], 1.45 nM in assay [2] and 6.92 nM in [3].
On to `c1ccc(C[C@H]2CCCC[C@@H]2NC2=NCCO2)cc1`, for which the alpha-2A agonist activity entry in [7] is “inactive”. The values for the Ki in assay [1], in assay [2] and in assay [3] were 66.1 nM, 20.9 nM and 40.7 nM, respectively. The NA entry in assay [18] and in assay [19] was “inactive” in each case.
As for `c1ccc(CCC[C@H]2CCCC[C@@H]2NC2=NCCO2)cc1`, the alpha-2A agonist activity result in assay [7] was “inactive”. The Ki in assay [1] is 32.4 nM; in assay [2], 15.1 nM; in assay [3], 32.4 nM. Also, in assay [8], the NA result was “inactive”. In [6], this molecule gave an EC50 of 26.9 nM.
